In the M2OR odorant receptor database:

Experiments:
Conditions in all cases: stereoisomer not certain
[1] = target: T1, UniProt Q8VGM2
T1 sequence (whole entry): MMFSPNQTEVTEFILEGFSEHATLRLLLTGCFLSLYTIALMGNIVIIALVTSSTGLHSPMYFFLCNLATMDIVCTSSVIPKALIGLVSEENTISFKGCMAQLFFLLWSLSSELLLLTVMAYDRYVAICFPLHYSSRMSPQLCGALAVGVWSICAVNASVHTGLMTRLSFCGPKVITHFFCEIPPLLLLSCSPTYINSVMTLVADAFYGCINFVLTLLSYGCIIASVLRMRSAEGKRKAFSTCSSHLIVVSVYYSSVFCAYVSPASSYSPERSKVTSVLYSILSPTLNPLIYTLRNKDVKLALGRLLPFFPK
Method in brief: (§1)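 Assay methods differ from source to source, frequently being transient luciferase assays in mammalian cell lines. For each receptor–molecule pair, the label responsive (active) applies when the original authors judged the measured signal statistically different from baseline, and non-responsive (inactive) applies otherwise.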

[2] = target: T2, UniProt Q8VGP6
T2 sequence (whole entry): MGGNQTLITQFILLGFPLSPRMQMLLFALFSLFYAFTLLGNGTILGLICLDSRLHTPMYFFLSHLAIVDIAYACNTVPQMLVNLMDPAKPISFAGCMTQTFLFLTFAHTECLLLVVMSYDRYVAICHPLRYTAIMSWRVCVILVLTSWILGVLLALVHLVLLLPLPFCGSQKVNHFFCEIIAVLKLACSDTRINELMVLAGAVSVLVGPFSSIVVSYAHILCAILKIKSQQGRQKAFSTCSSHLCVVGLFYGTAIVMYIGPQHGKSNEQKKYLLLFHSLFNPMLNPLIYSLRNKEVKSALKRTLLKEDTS
Method in brief: as §1

[3] = target: T3, UniProt Q8VGQ3
T3 sequence (whole entry): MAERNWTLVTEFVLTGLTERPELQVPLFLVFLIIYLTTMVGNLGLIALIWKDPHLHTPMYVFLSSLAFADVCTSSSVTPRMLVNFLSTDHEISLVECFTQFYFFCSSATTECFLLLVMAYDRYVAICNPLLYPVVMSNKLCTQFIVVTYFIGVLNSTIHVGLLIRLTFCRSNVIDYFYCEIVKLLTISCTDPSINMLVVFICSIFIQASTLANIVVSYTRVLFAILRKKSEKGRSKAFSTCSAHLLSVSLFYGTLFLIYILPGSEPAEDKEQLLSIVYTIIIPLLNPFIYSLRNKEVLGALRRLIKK
Method in brief: as §1

[4] = target: T4, UniProt Q8VGT4
T4 sequence (whole entry): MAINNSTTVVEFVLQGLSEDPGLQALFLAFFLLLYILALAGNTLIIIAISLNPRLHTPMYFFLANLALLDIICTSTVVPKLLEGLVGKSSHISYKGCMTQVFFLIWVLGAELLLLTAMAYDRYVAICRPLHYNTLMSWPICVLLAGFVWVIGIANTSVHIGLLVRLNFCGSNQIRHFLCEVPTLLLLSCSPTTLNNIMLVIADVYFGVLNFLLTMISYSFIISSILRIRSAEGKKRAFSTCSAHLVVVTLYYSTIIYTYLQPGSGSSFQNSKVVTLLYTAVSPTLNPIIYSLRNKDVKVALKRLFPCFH
Method in brief: as §1

[5] = target: T5, UniProt Q8VGU3
T5 sequence (whole entry): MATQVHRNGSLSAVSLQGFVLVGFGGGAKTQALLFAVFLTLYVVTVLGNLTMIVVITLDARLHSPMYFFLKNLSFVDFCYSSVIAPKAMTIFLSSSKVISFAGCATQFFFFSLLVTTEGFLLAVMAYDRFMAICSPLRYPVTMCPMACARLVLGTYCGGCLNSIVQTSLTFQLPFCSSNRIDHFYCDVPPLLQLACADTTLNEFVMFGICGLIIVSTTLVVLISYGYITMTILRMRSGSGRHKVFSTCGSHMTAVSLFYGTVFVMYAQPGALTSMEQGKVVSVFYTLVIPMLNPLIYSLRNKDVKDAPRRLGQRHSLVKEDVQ
Method in brief: as §1

[6] = target: T6, UniProt Q8VGV1
T6 sequence (whole entry): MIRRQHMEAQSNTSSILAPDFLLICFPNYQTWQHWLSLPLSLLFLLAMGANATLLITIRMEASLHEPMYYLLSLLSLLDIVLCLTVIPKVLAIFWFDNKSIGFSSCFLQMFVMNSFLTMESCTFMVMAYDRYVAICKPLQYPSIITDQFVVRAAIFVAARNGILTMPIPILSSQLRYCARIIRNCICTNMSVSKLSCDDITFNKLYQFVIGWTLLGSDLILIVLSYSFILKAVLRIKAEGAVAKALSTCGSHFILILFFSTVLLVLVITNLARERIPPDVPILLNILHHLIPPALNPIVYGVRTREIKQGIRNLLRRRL
Method in brief: as §1

[7] = target: T7, UniProt Q8VGV7
T7 sequence (whole entry): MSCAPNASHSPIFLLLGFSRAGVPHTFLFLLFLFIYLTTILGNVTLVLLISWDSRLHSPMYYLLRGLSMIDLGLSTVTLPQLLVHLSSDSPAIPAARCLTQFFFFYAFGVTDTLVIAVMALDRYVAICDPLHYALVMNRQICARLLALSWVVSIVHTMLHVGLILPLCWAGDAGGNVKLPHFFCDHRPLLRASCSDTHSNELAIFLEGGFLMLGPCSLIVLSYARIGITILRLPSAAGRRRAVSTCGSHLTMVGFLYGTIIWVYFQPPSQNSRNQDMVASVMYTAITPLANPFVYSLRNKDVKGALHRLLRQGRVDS
Method in brief: as §1

[8] = target: T8, UniProt Q8VGX3
T8 sequence (whole entry): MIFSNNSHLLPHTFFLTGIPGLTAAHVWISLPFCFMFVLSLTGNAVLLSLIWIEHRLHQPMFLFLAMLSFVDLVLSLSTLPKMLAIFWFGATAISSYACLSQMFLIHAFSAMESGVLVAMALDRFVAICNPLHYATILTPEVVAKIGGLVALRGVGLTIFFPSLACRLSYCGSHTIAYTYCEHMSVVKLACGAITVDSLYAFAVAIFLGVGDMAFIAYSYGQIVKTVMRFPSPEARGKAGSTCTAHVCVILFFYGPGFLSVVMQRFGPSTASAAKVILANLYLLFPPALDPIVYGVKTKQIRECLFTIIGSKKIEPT
Method in brief: as §1

[9] = target: T9, UniProt Q8VGX5
T9 sequence (whole entry): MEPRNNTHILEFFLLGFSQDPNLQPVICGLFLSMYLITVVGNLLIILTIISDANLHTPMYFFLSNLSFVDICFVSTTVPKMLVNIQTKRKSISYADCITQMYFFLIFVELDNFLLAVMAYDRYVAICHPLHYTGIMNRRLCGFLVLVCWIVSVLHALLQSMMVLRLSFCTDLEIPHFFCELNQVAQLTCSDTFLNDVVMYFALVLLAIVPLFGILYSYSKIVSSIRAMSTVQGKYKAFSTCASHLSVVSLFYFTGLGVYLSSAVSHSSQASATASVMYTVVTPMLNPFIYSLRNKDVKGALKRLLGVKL
Method in brief: as §1

[10] = target: T10, UniProt Q8VGW5
T10 sequence (whole entry): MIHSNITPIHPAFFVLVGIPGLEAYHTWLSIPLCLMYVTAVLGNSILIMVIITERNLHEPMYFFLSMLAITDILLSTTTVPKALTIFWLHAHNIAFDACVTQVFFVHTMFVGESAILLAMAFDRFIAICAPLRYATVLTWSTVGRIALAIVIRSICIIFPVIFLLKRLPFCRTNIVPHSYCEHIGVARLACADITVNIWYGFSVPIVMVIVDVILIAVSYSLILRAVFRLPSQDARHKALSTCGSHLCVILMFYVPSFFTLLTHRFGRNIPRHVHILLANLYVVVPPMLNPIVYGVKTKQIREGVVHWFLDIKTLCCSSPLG
Method in brief: as §1

Compound | odorant receptor agonist call [1] | odorant receptor agonist call [2] | odorant receptor agonist call [3] | odorant receptor agonist call [4] | odorant receptor agonist call [5] | odorant receptor agonist call [6] | odorant receptor agonist call [7] | odorant receptor agonist call [8] | odorant receptor agonist call [9] | odorant receptor agonist call [10]
CC(=O)Oc1ccccc1 | inactive | inactive | inactive | inactive | inactive | inactive | inactive | inactive | active | –
CCCCC(=O)CC | inactive | inactive | inactive | inactive | inactive | inactive | inactive | inactive | inactive | –
CCCCCCOC(C)=O | inactive | inactive | inactive | inactive | inactive | inactive | inactive | inactive | inactive | –
CC12CCC(CC1=O)C2(C)C (stereo unspecified) | inactive | inactive | inactive | active | inactive | inactive | inactive | inactive | active | –
CCCCC(=O)O | inactive | inactive | inactive | inactive | inactive | inactive | inactive | inactive | inactive | –
CCC(=O)C(=O)CC | inactive | inactive | inactive | inactive | inactive | inactive | inactive | inactive | inactive | –
CCCCCC1=C(C)CCC1=O | inactive | inactive | inactive | inactive | inactive | inactive | inactive | inactive | active | –
CCCCCCCCC(=O)O | inactive | inactive | inactive | inactive | inactive | active | inactive | inactive | inactive | inactive
CCCCCC(=O)CC | inactive | inactive | inactive | inactive | inactive | inactive | inactive | inactive | inactive | –
CCCCCCO | inactive | inactive | inactive | inactive | inactive | inactive | inactive | inactive | inactive | inactive
CCCCC(C)=O | inactive | inactive | inactive | inactive | inactive | inactive | inactive | inactive | inactive | –
CCCCCCCCCS | inactive | active | inactive | inactive | inactive | inactive | inactive | inactive | inactive | –
CCCCCCCCO | inactive | active | inactive | inactive | inactive | inactive | inactive | inactive | inactive | inactive
CC(C)=CCCC(C)=CCO | inactive | inactive | inactive | inactive | inactive | inactive | inactive | inactive | active | –
CCCCCC=O | inactive | inactive | inactive | inactive | inactive | inactive | inactive | inactive | inactive | –
CCCCCCCO | inactive | active | inactive | inactive | inactive | inactive | inactive | inactive | inactive | inactive
CCCCCCCCS | inactive | inactive | inactive | inactive | inactive | inactive | inactive | inactive | inactive | –
C=CCOC(=O)CCCCCC | inactive | inactive | inactive | inactive | inactive | inactive | inactive | inactive | inactive | –
CCC(=O)O | inactive | inactive | inactive | inactive | inactive | inactive | inactive | inactive | inactive | –
CCCCCCCCCCO | inactive | active | inactive | inactive | inactive | inactive | inactive | inactive | inactive | –
CCCCCCCCCO | inactive | active | inactive | inactive | inactive | inactive | inactive | inactive | inactive | inactive
CCCCCCCC(C)=O | inactive | inactive | inactive | inactive | inactive | inactive | inactive | inactive | inactive | –
O=C(c1ccccc1)c1ccccc1 | inactive | inactive | inactive | inactive | inactive | inactive | inactive | inactive | inactive | –
CCCCCOC(=O)CCCCC | inactive | inactive | inactive | inactive | inactive | inactive | inactive | inactive | inactive | –
CCCC(=O)C(C)=O | inactive | inactive | inactive | inactive | inactive | inactive | inactive | inactive | inactive | –
CCCCCCC(C)=O | inactive | inactive | inactive | inactive | inactive | inactive | inactive | inactive | inactive | –
O=C1CCOc2ccccc21 | inactive | inactive | inactive | inactive | inactive | inactive | inactive | inactive | active | –
c1ccccc1 | inactive | inactive | inactive | inactive | inactive | inactive | inactive | inactive | inactive | –
CCCCCCCCCC(=O)[O-].[H+] | inactive | inactive | inactive | inactive | inactive | active | inactive | inactive | inactive | inactive
CCCCOC=O | inactive | inactive | inactive | inactive | inactive | inactive | inactive | inactive | inactive | –
